Laboratory results published in paper PMC8612936 (The Lancet. Infectious Diseases, 2021).
≈ marks a conversion by molar mass, not a printed value. Where “and” joins values, the source holds several entries; their conditions need not be identical. Equal values may be shown once. Entries after “also recorded” stand apart in the source; their conditions may differ.

Legend:
M5717-resistant mutants = settings: pyronaridine partnered with M5717; cited from earlier work
Plasmodium falciparum [1] = test: VIS: parasite clearance kinetics and recrudescence; type: in vivo; settings: for PRR48 (95% CI), second phase: cohort estimate
Outline: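 Volunteers were given about 2800 viable P falciparum-infected erythrocytes intravenously on day −8. Parasitaemia was measured by qPCR of the 18S rRNA gene, twice daily from day 4 after inoculation. A single fasted oral dose (150, 400 or 800 mg) was given when parasitaemia was expected to reach ≥5000 parasites/mL. […] Recrudescence was followed to day 28; artemether–lumefantrine was given on recrudescence or at day 21.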

[2] = oral administration of 3–5 mg/kg; cited from earlier work
[3] = VIS: M5717 whole-blood pharmacokinetics; type: in vivo; settings: human, po
Outline: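 Healthy malaria-naive adults (18–55 y) were inoculated intravenously with about 2800 viable P falciparum-infected erythrocytes on day −8. On day 1 they took a single oral capsule dose (150, 400 or 800 mg) with 250 mL water after fasting ≥8 h, with no food until 4 h. The test compound was measured in whole blood (LLOQ 1 ng/mL), giving AUC0–∞, apparent terminal t½ and Vz/F.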

CYP3A4 = settings: preclinical studies, no reference given; cited from earlier work
Plasmodium falciparum [4] = settings: cited from earlier work
[5] = SAD: M5717 whole-blood pharmacokinetics; type: in vivo, human; settings: for Vd/F / half-life / AUC(0-inf) / AUC(0-t): whole blood; for AUC(0-t): SAD 2100 mg oral, N=1
[6] = Single ascending dose study; type: in vivo, human
[7] = Volunteer infection study; type: in vivo, human
Outline: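 Intravenously inoculated, blood-stage P falciparum-infected healthy volunteers received one fasted oral dose (150, 400 or 800 mg). They stayed in the clinic until day 4, then attended outpatient follow-up to day 44.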

Plasmodium spp = settings: cited from earlier work
[8] = SAD 2100 mg single oral dose, N=1
[9] = SAD, all 49 participants dosed with M5717

## COc1ccc2nc3cc(Cl)ccc3c(Nc3cc(CN4CCCC4)c(O)c(CN4CCCC4)c3)c2n1 [pyronaridine]
M5717-resistant mutants
  Selection of M5717-resistant mutants: prevented selection of M5717-resistant mutants

## O=C(NCCN1CCCC1)c1cc(-c2ccc(CN3CCOCC3)cc2)nc2ccc(F)cc12 [M5717]
Plasmodium falciparum [1]; VIS 150 mg, individual participants
  Time of recrudescence after M5717 dosing: 10 days and 11 days and 19 days
Plasmodium falciparum [1]; VIS 150 mg, six participants
  Recrudescence incidence: 50%
Plasmodium falciparum [1]; VIS 400 mg single oral dose, N=6
  PRR48 (95% CI), second phase: 5127 (1006 to 26 132)
Plasmodium falciparum [1]; VIS 400 mg, both participants
  Time of recrudescence after M5717 dosing: 12 days
Plasmodium falciparum [1]; VIS 400 mg, eight participants
  Recrudescence incidence: 25%
Plasmodium falciparum [1]; VIS 800 mg single oral dose, N=7
  PRR48 (95% CI), second phase: 436 (179 to 1061)
Plasmodium falciparum [1]; VIS 800 mg, up to 21 days after dosing
  Recrudescence: No recrudescence
Plasmodium falciparum [1]; VIS 150, 400, 800 mg
  Duration of initial slow parasite clearance phase: 35 to 55 h
  Parasite clearance following M5717 dosing: all participants
[2]
  Half-life in preclinical animal studies: 18 to 20 h
[3]; 150 mg
  AUC(0-inf): 3100 ng·h/mL
  Vd/F: 5880 L
  half-life: 106 h
[3]; 400 mg
  Vd/F: 6530 L
  half-life: 146 h
[3]; 800 mg
  Vd/F: 8890 L
  half-life: 193 h
CYP3A4
  Active or toxic metabolites: no active or toxic metabolites identified
Plasmodium falciparum [4]
  Potency against Plasmodium falciparum: nanomolar potency
[5]; across dose levels, SAD and VIS
  Time of peak whole-blood concentration after dosing: approximately 2 h
[5]; doses of 150 mg and higher
  Time with M5717 concentration at least 3 ng/mL in all participants: at least 168 h
[5]; doses of 400 mg or higher
  Time with M5717 concentration 10 ng/mL or higher in all participants: at least 168 h
[5]; human, prediction before the study
  Terminal half-life predicted before the study: 250 h
[5]; human, oral
  Vd/F: 5880 to 9510 L
  half-life: 106 to 193 h
[5]; human, oral, 200 mg
  half-life: 133 to 145 h
[5]; human, po, 50 mg
  AUC(0-inf): 997 ng·h/mL
  Vd/F: 7640 L
  half-life: 133 h
[5]; human, po, 100 mg
  AUC(0-inf): 1710 ng·h/mL
  Vd/F: 8890 L
  half-life: 133 h
[5]; human, po, 200 mg
  AUC(0-inf): 3500 ng·h/mL
  Vd/F: 9510 L
  half-life: 145 h
[5]; human, po, 400 mg
  Vd/F: 7100 L
  half-life: 155 h
[5]; human, po, 600 mg
  Vd/F: 7160 L
  half-life: 181 h
[5]; human, po, 1000 mg
  Vd/F: 6770 L
  half-life: 169 h
[5]; human, po, 1250 mg
  Vd/F: 6830 L
  half-life: 180 h
[5]; human, po, 1800 mg
  Vd/F: 7060 L
  half-life: 181 h
[5]; human, po, 2100 mg
  AUC(0-inf): 43000 ng·h/mL
  Vd/F: 7870 L
  half-life: 140 h
[5]; human, po, 2100 mg, AUC0–144h
  AUC(0-t): 27200 ng·h/mL
[5]; human, po, 2100 mg, AUC0–t
  AUC(0-t): 42200 ng·h/mL
[6]; 1800 mg only
  M5717-related dizziness: three
[6]; 1800 mg or 2100 mg groups only
  M5717-related blurred vision: four
  M5717-related oral hypoesthesia: three
[6]; SAD 50 mg single oral dose
  Any adverse event: 6 (100%) n (%)
  Moderate adverse event (grade 2): 1 (17%) n (%)
  Moderate adverse event (grade 2) related to study treatment: 0 n (%)
  Severe adverse event (grade 3): 1 (17%) n (%)
[6]; SAD 100 mg single oral dose
  Any adverse event: 5 (83%) n (%)
  Moderate adverse event (grade 2): 1 (17%) n (%)
  Moderate adverse event (grade 2) related to study treatment: 0 n (%)
  Severe adverse event (grade 3): 0 n (%)
[6]; SAD 200 mg single oral dose
  Any adverse event: 3 (50%) n (%)
  Moderate adverse event (grade 2): 0 n (%)
  Moderate adverse event (grade 2) related to study treatment: 0 n (%)
  Severe adverse event (grade 3): 0 n (%)
[6]; SAD 400 mg single oral dose
  Any adverse event: 4 (67%) n (%)
  Moderate adverse event (grade 2): 0 n (%)
  Moderate adverse event (grade 2) related to study treatment: 0 n (%)
  Severe adverse event (grade 3): 0 n (%)
[6]; SAD 600 mg single oral dose
  Any adverse event: 3 (50%) n (%)
  Moderate adverse event (grade 2): 1 (17%) n (%)
  Moderate adverse event (grade 2) related to study treatment: 0 n (%)
  Severe adverse event (grade 3): 0 n (%)
[6]; SAD 1000 mg single oral dose
  Any adverse event: 4 (67%) n (%)
  Moderate adverse event (grade 2): 0 n (%)
  Moderate adverse event (grade 2) related to study treatment: 0 n (%)
  Severe adverse event (grade 3): 0 n (%)
[6]; SAD 1250 mg single oral dose
  Any adverse event: 5 (83%) n (%)
  Moderate adverse event (grade 2): 1 (17%) n (%)
  Moderate adverse event (grade 2) related to study treatment: 1 (17%) n (%)
  Severe adverse event (grade 3): 0 n (%)
[6]; SAD 1800 mg single oral dose
  Any adverse event: 6 (100%) n (%)
  Moderate adverse event (grade 2): 0 n (%)
  Moderate adverse event (grade 2) related to study treatment: 0 n (%)
  Severe adverse event (grade 3): 0 n (%)
[6]; [8]
  Any adverse event: 1 (100%) n (%)
  Any adverse event related to study treatment: 1 (100%) n (%)
  Moderate adverse event (grade 2): 1 (100%) n (%)
  Moderate adverse event (grade 2) related to study treatment: 1 (100%) n (%)
  Severe adverse event (grade 3): 0 n (%)
[6]; SAD and VIS
  Serious adverse events: No adverse event was serious; also recorded: No serious adverse events
  Severity of adverse events related to M5717: mild or moderate
  Vital signs, ECGs, clinical laboratory parameters: No dose-related trends
[6]; [9]
  Participants with adverse events related to M5717: 12 (24%) n (%)
  Participants with at least one adverse event: 37 (76%) n (%)
[6]; single oral dose, healthy adults
  Dose up to which M5717 is well tolerated: ≤ 1250 mg
[7]; VIS 150 mg single oral dose
  Any adverse event: 6 (100%) n (%)
  Any adverse event related to study treatment: 0 n (%)
  Moderate adverse event (grade 2): 2 (33%) n (%)
  Moderate adverse event (grade 2) related to study treatment: 0 n (%)
  Severe adverse event (grade 3): 0 n (%)
[7]; VIS 400 mg single oral dose
  Any adverse event: 8 (100%) n (%)
  Moderate adverse event (grade 2): 3 (38%) n (%)
  Moderate adverse event (grade 2) related to study treatment: 0 n (%)
  Severe adverse event (grade 3): 0 n (%)
[7]; VIS 800 mg single oral dose
  Any adverse event: 7 (88%) n (%)
  Any adverse event related to study treatment: 0 n (%)
  Moderate adverse event (grade 2): 2 (25%) n (%)
  Moderate adverse event (grade 2) related to study treatment: 0 n (%)
  Severe adverse event (grade 3): 1 (13%) n (%)
[7]; VIS, all 22 participants
  Participants with at least one adverse event after M5717 dosing: 21 (95%) n (%)
Plasmodium spp; estimated in mice
  Minimum inhibitory concentration (MIC): 3 ng/mL (≈ 6.49 nM)
  Minimum parasiticidal concentration: 10 ng/mL
Plasmodium spp; in vitro and in the mouse efficacy model
  Lag in antimalarial activity: 24 to 48 h
